# Compound activity as filed in PubChem BioAssay.
# Most compounds without a hit are left out; they make up all but 2.1% or so of the library.
# IEC-6 tox-1: counter-screen for KLF5 inhibitors: cytotoxicity in IEC-6 cells; IEC-6 cytotoxicity, luminescence viability; inhibition, % at 5 µM; hit rate 0.78% among 290,000; in the data active means inhibition above about 22%;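 further: 0% = plate median of test compound wells and 100% = cytotoxic reference compound wells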
# bCat nuc transl: beta-catenin nuclear translocation modulation. HeLa beta-catenin nuclear translocation, immunofluorescence imaging. nuclear translocation activity, % at 5 µM. hit rate 0.3% among 190,000. AID 1665;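 active means nuclear translocation activity above 50% at 5 µM, with a well cell count of 50 or more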;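 further: per-cell ratio of nuclear to cytoplasmic median beta-catenin stain intensity; plate controls were DMSO negative control for no effect and GSK-3 inhibitor IX positive control for full effect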
#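 Assay system: human HeLa cells, native beta-catenin; doses: 5 µM primary, 0.02–20 µM confirmation; incubation: compound treatment 24 h, 37°C, 5% CO2; technique: fluorescence imaging of beta-catenin antibody stain plus DAPI; measure: % activation, nuclear-to-cytoplasmic median beta-catenin signal ratio per cell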
# KLF5 inhibitor: inhibitors of KLF5 expression; DLD-1 KLF5 promoter-luciferase reporter, luminescence; inhibition, % at 5 µM; hit rate 0.23% among 290,000;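 active means inhibition above a per-plate limit of that plate's mean compound inhibition plus 3 SD, cut at about 60% in these data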;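 further: 0% = DMSO wells and 100% = LY294002 at 200 µM; higher means less KLF5 promoter-driven luciferase light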
# BaF3 tox: counter-screen for JAK2V617F inhibitors: parental Ba/F3 viability inhibitors | CellTiter-Glo ATP luminescence | hit rate 1.1% among 220,000 | inhibition, % at 5.6 µM | AID 1486;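 active means inhibition above a per-campaign cutoff, the mean inhibition of all tested compounds plus 3 SD, cut at about 27% in these data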;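 further: 0% = DMSO wells and 100% = JAK Inhibitor I control wells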
# MT stabilize HCS: microtubule stabilizers in HeLa cells; HeLa tubulin immunostaining HCS, 24 h; share of cells brighter than vehicle mean+2SD; AID 2205; % tubulin-high responders, % at 10 µM; hit rate 0.83% among 200,000;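 active means plate Z-score above 3 for both tubulin-high and condensed-nucleus cell shares, with cell loss under 80%, at 10 µM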;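 further: anti alpha tubulin signal scored within the nucleus-defined area of each cell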
# Ba/F3 V617F tox: loss of viability in JAK2V617F-driven Ba/F3 cells; Ba/F3 EpoR-JAK2V617F viability, ATP luminescence; inhibition, % at 5.6 µM; hit rate 1.1% among 220,000; AID 1446;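 active means inhibition above the campaign mean plus 3 SD over all tested compounds, cut at about 24% in these data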;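 further: cytokine-independent growth of Ba/F3 cells driven by EpoR plus mutant JAK2; 0% = DMSO-treated cells and 100% = JAK inhibitor I control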
# KLF5 confirm: confirmation of KLF5 inhibitors; shares compounds with KLF5 inhibitor; DLD-1 KLF5 promoter firefly luciferase reporter, luminescence; inhibition, % at 4 µM; hit rate 79% among 610; AID 1834;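 active means inhibition above a set limit taken from the earlier primary screen, cut at about 63% in these data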;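 further: 0% = DMSO wells and 100% = LY294002 at 200 µM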
# IEC-6 tox-2: rat IEC-6 cytotoxicity, KLF5 inhibitor counter-screen | AID 1905 | shares compounds with KLF5 inhibitor | IEC-6 rat intestinal cells, viability luminescence | hit rate 56% among 610 | inhibition, % at 4 µM; in the data active means inhibition above about 23%;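 further: cells exposed to compounds for 48 hours before viability read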
# * = called active by the depositor; · = no result shown.
SMILES,IEC-6 tox-1,bCat nuc transl,KLF5 inhibitor,BaF3 tox,MT stabilize HCS,Ba/F3 V617F tox,KLF5 confirm,IEC-6 tox-2
O=C(Nc1cccnc1)c1cccs1,2,·,72*,87*,2,46*,70*,5
COC(=O)C(Cc1ccccc1)NC(=O)CNC(=O)c1ccccc1OC (centres undefined),-6,·,1,·,·,·,·,·
COC(=O)c1c(C)oc2ccc(N(C(=O)c3ccncc3)S(=O)(=O)c3ccccc3)cc12,8,0,4,7,2,3,·,·
Cc1ccc(Sc2c(CO)c(-c3ccccc3)nn2C)cc1,86*,1,72*,82*,6,80*,84*,56*
CC1(C)CC(N=Cc2c(O)n(Cc3ccc4c(c3)OCO4)c(=O)c3ccccc23)CC(C)(C)N1,6,12,-9,6,7,-1,·,·
COc1ccc(OCC(=O)Nc2ccccc2N2CCN(C)CC2)cc1,2,·,17,·,·,·,·,·
CCOc1ccc(NC(=O)Nc2cccc(C(=O)O)c2)cc1,-1,-2,94*,9,2,6,101*,16
CN(CCCC(=O)O)S(=O)(=O)c1ccc2c(c1)C(=O)c1cc(S(=O)(=O)N(C)CCCC(=O)O)ccc1-2,7,·,-14,·,·,·,·,·
COc1ccc(-n2ncc3c(N4CCCCC4)ncnc32)cc1,2,2,65*,3,2,1,88*,-6
CNC(=O)/C(C#N)=C/c1c(N2CCCCCC2)nc2ccccn2c1=O,-1,·,-13,·,·,·,·,·
CCOc1ccccc1/C=N/Nc1ccnc(=O)[nH]1,2,·,-14,·,·,·,·,·
CCc1ccn2cc(-c3ccc4c(c3)OCO4)nc2c1,6,0,66*,7,·,6,62*,6
Cc1nc([N+](=O)[O-])cn1Cc1cccc([N+](=O)[O-])c1,-2,6,-20,5,1,-1,·,·
COc1cccc(/C=N/Nc2ccc([N+](=O)[O-])cn2)c1O,10,·,85*,·,·,·,72*,7
O=C(CN1C(=O)c2ccccc2S1(=O)=O)c1ccc(Cl)cc1Cl,3,·,84*,·,·,·,83*,-4
COc1ccc(/C=N\NC(=O)c2c(C)nc3ccc(Br)cn23)cc1,47*,53*,65*,72*,20*,73*,75*,53*
COc1ccccc1-c1nnc2n1N=C(c1ccc(O)c(O)c1)CS2,1,41,80*,92*,21*,95*,92*,14
Cc1ccc(-c2nc(-c3ccccn3)no2)cc1Cl,11,-3,70*,3,3,4,89*,11
O=C(COc1ccccc1)NCc1ccccc1,-2,·,-26,-2,2,-4,·,·
COc1ccccc1NC(=O)c1cnc(Nc2ccccc2OC)c2ccccc12,69*,118*,72*,83*,35*,85*,71*,47*
COc1cc(/C=N/O)ccc1OCc1ccc(C(=O)O)cc1,0,3,84*,4,3,0,95*,0
COc1ccccc1NC(=O)CN(c1ccc([N+](=O)[O-])cc1)S(=O)(=O)c1ccccc1,0,1,6,7,2,3,·,·
O=C(CNC(=O)c1ccccc1F)OCC(=O)c1ccc(Cl)s1,-3,·,-15,·,·,·,·,·
O=C(O)c1ccc(N/N=C2/CCCc3ccccc32)cc1,-7,-1,-42,-7,·,-1,·,·
COc1ccc(N/N=C(\C#N)C(N)=O)cc1,7,-2,-9,8,5,5,·,·
SMILES,IEC-6 tox-1,bCat nuc transl,KLF5 inhibitor,BaF3 tox,MT stabilize HCS,Ba/F3 V617F tox,KLF5 confirm,IEC-6 tox-2
O=C(C1=C[C@@H](c2csc3ccccc23)C[C@@H](OCc2ccc(CO)cc2)O1)N1CCN(Cc2ccccc2)CC1,-7,-4,0,-2,4,-1,·,·
O=C1CCCc2nc3c(cc21)C(O)Oc1ccccc1-3 (centres undefined),2,3,110*,-2,4,-2,-4,5
COc1cccc(C(CC(=O)Nc2cccc3ccccc23)NC(=O)c2ccccc2)c1 (centres undefined),-2,-3,-27,7,2,4,·,·
CCOc1ccc(NC(=O)c2ccccn2)cc1,7,·,79*,12,6,6,50,11
O=C(Nc1cccc(-c2ccc(N3CCCCC3)nn2)c1)C(F)(F)F,11,·,76*,·,·,·,51,14
COCCn1c(C)cc(C2=NNC(=Nc3ccccc3F)SC2)c1C,9,·,89*,4,1,-3,-4,-7
Clc1ccccc1/C=C/c1nc(-c2ccccn2)no1,-6,-1,72*,2,·,-2,73*,5
COc1cccc(NC(=O)NC2(C(=O)N3CCN(C)CC3)CCCCC2)c1,-3,·,-13,·,·,·,·,·
O=C(Nc1ccccc1)c1ccc(Nc2c([N+](=O)[O-])cc([N+](=O)[O-])c3ccccc23)cc1,-4,0,-20,3,2,-3,·,·
CCCCCCCCCn1ccc(=N)cc1,54*,6,72*,96*,·,99*,62*,55*
O=S(=O)(c1cccs1)N1CCC(CO)(Cc2ccc(Cl)cc2)CC1,-10,-2,-7,2,1,-1,·,·
COc1ccc(/C=N/N(C)C2=NS(=O)(=O)c3ccccc32)cc1,6,·,-36,·,·,·,·,·
O=C(Nc1cccc(O)c1)c1cc(-c2ccc3c(c2)OCO3)on1,0,·,83*,·,·,·,72*,-7
CN(C)c1ccc(/C=C(\C#N)c2ccccn2)cc1,10,1,69*,7,8,3,66*,15
O=C(N/N=C/c1cccs1)c1cc(-c2ccncc2)nc2ccccc12,72*,61*,75*,73*,5,69*,83*,60*
Clc1ccc(CSc2nnc(-c3ccc4c(c3)OCO4)o2)cc1,-2,6,-37,5,1,-3,·,·
CC(C)c1ccc(NC(=O)C(c2ccc3c(c2)OCO3)N2CCN(C(=O)c3ccco3)CC2)cc1 (centres undefined),1,·,6,8,3,0,·,·
CCc1ccc(NC(=O)CC2C(=O)NCCN2C(=O)c2ccccc2OC)cc1 (centres undefined),-3,·,-20,·,·,·,·,·
CCSc1nnc(NC(=O)c2cccc(OCc3c(C)noc3C)c2)s1,1,5,-45,8,3,0,·,·
Cc1cc2oc(=O)cc(Cn3ccnc3)c2cc1O,1,·,-15,·,·,·,·,·
Cc1ccc(-c2nc(-c3ccccn3)no2)cc1,16,-2,88*,21,6,23,100*,42*
CCCCC(=O)NC(c1ccc(C(C)C)cc1)c1ccc2cccnc2c1O (centres undefined),16,·,69*,·,·,·,80*,46*
